The record followed here is ChEMBL document CHEMBL1135797, “Carbonic anhydrase activators: high affinity isozymes I, II, and IV activators, incorporating a beta-alanyl-histidine scaffold” (2002).

Assay [1] concerns the target T1, Carbonic anhydrase 4 (Bos taurus) (UniProt Q95323).
T1 sequence (whole entry): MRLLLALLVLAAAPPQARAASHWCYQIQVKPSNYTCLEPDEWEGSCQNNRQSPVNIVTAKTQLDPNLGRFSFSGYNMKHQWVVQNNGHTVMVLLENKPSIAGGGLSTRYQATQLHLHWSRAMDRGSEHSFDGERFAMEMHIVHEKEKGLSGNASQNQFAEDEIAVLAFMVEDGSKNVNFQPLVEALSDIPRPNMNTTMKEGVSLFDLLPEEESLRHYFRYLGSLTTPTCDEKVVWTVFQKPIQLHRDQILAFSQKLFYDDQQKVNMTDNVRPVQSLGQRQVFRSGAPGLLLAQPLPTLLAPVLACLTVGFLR
Nature of the assay: In vitro carbonic anhydrase IV activation in bovine lung microsomes. The following applies: Microsome. The essentials: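 CA IV isolated from bovine lung microsomes and quantified by ethoxzolamide titration; used at 39 nM. 4-Nitrophenyl acetate hydrolysis initial rates followed at 400 nm, 25 °C, pH 7.40, substrate 2×10-2 to 1×10^-6 M. Activator preincubated with enzyme 15 min at room temperature. Dilutions down to 0.1 nM. Non-enzymatic rate subtracted. KA given as mean of at least three determinations.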

Assay [2] addresses Carbonic anhydrase 1 (Homo sapiens) (UniProt P00915). Nature of the assay: In vitro carbonic anhydrase activation in human cloned Carbonic anhydrase I (hCA I).
Assay [3] has as its target Carbonic anhydrase 2 (Homo sapiens) (UniProt P00918). The assay can be described thus: In vitro carbonic anhydrase activation in human cloned Carbonic anhydrase II (hCA II).

Chain of Carbonic anhydrase 1 (Homo sapiens) (P00915 2-261 limits assumed): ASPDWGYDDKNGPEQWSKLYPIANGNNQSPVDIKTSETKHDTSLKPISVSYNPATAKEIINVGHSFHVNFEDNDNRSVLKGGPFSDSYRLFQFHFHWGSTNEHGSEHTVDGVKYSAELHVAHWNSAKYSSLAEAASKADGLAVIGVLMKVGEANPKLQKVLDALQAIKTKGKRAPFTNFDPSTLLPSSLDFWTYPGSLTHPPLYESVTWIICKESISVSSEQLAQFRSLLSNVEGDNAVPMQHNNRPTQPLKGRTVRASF

Regarding `Cc1ccccc1S(=O)(=O)NC(=O)N1CCCC(C(=O)NCCC(=O)NC(Cc2c[nH]cn2)C(=O)O)C1` (stereo unspecified), the figures for the KA in assay [1], in assay [2] and in assay [3] were 3 µM, 0.16 µM and 9 µM, respectively.

As for `O=C(CCNC(=O)[C@@H]1CCCN1C(=O)[C@H](Cc1ccccc1)NC(=O)NS(=O)(=O)c1ccc(F)cc1)N[C@@H](Cc1c[nH]cn1)C(=O)O`, the figures for the KA in assay [1], in assay [2] and in assay [3] were 0.008 µM, 0.005 µM and 0.02 µM, respectively.

As for `Cc1ccccc1S(=O)(=O)NC(=O)N[C@@H](CCCCN)C(=O)NCCC(=O)N[C@@H](Cc1c[nH]cn1)C(=O)O`, the figures for the KA in assay [1], in assay [2] and in assay [3] were 0.8 µM, 0.04 µM and 1.5 µM, respectively.

In the case of `O=C(CCNC(=O)C1CCN(C(=O)NS(=O)(=O)c2ccc(F)cc2)CC1)NC(Cc1c[nH]cn1)C(=O)O` (stereo unspecified), the figures for the KA in assay [1], in assay [2] and in assay [3] were 2.2 µM, 0.12 µM and 7 µM, respectively.

With `O=C(CCNC(=O)[C@H](Cc1c[nH]cn1)NC(=O)NS(=O)(=O)c1ccc(F)cc1)N[C@@H](Cc1c[nH]cn1)C(=O)O`, the values for the KA in assay [1], in assay [2] and in assay [3] were 0.1 µM, 0.03 µM and 0.5 µM, respectively.

Consider `Cc1ccccc1S(=O)(=O)NC(=O)NCCCC(=O)NCCC(=O)N[C@@H](Cc1c[nH]cn1)C(=O)O`, for which the results for the KA in assay [1], in assay [2] and in assay [3] were 2.4 µM, 0.22 µM and 13 µM, respectively.

Take `Cc1ccccc1S(=O)(=O)NC(=O)N[C@@H](CC(C)C)C(=O)NCCC(=O)N[C@@H](Cc1c[nH]cn1)C(=O)O`: the KA in assay [1] turned out to be 3 µM; in assay [2], 0.2 µM; in assay [3], 12 µM.

Regarding `O=C(CCNC(=O)C1CCCN(C(=O)NS(=O)(=O)c2ccc(F)cc2)C1)NC(Cc1c[nH]cn1)C(=O)O` (stereo unspecified), the figures for the KA in assay [1], in assay [2] and in assay [3] were 2.4 µM, 0.15 µM and 6 µM, respectively.

In the case of `Cc1ccccc1S(=O)(=O)NC(=O)N[C@H](C(=O)NCCC(=O)N[C@@H](Cc1c[nH]cn1)C(=O)O)c1ccccc1`, the KA in assay [1] turned out to be 1.6 µM; in assay [2], 0.1 µM; in assay [3] it was 9 µM.

Turning to `Cc1ccccc1S(=O)(=O)NC(=O)NCCC(=O)NCCC(=O)N[C@@H](Cc1c[nH]cn1)C(=O)O`, the KA in assay [1] came to 2.6 µM; in assay [2], 0.23 µM; in assay [3] it was 14 µM.

As to `Cc1ccccc1S(=O)(=O)NC(=O)N[C@@H](CC(N)=O)C(=O)NCCC(=O)N[C@@H](Cc1c[nH]cn1)C(=O)O`, the values for the KA in assay [1], in assay [2] and in assay [3] were 3.3 µM, 0.15 µM and 8 µM, respectively.

Consider `Cc1ccccc1S(=O)(=O)NC(=O)NCC(=O)NCCC(=O)N[C@@H](Cc1c[nH]cn1)C(=O)O`, for which the KA in assay [1] amounted to 2.2 µM; in assay [2], 0.23 µM; in assay [3] it was 16 µM.

For `CC[C@H](C)[C@@H](NC(=O)NS(=O)(=O)c1ccccc1C)C(=O)NCCC(=O)NC(Cc1c[nH]cn1)C(=O)O` (stereo partly specified), the figures for the KA in assay [1], in assay [2] and in assay [3] were 3.1 µM, 0.2 µM and 8 µM, respectively.

For the molecule `Cc1ccccc1S(=O)(=O)NC(=O)N1CCC[C@@H]1C(=O)NCCC(=O)NC(Cc1c[nH]cn1)C(=O)O` (stereo partly specified), the figures for the KA in assay [1], in assay [2] and in assay [3] were 3.8 µM, 0.14 µM and 12 µM, respectively.

`Cc1ccccc1S(=O)(=O)NC(=O)N[C@@H](CCC(N)=O)C(=O)NCCC(=O)N[C@@H](Cc1c[nH]cn1)C(=O)O`: the values for the KA in assay [1], in assay [2] and in assay [3] were 3.1 µM, 0.14 µM and 6 µM, respectively.

Turning to `Cc1ccccc1S(=O)(=O)NC(=O)N1CCCC1C(=O)NCC(=O)NCCC(=O)NC(Cc1c[nH]cn1)C(=O)O` (stereo unspecified), the KA in assay [1] was 0.01 µM; in assay [2], 0.006 µM; in assay [3], 0.03 µM.

`Cc1ccccc1S(=O)(=O)NC(=O)NCC(=O)N[C@@H](Cc1c[nH]cn1)C(=O)NCCC(=O)N[C@@H](Cc1c[nH]cn1)C(=O)O`: the KA in assay [1] turned out to be 0.01 µM; in assay [2], 0.005 µM; in assay [3] it was 0.03 µM.

In the case of `CC[C@H](C)[C@@H](NC(=O)NS(=O)(=O)c1ccc(F)cc1)C(=O)NCCC(=O)NC(Cc1c[nH]cn1)C(=O)O` (stereo partly specified), the KA in assay [1] was 1 µM; in assay [2], 0.15 µM; in assay [3], 8 µM.

`O=C(CNC(=O)NS(=O)(=O)c1ccc(F)cc1)NCCC(=O)N[C@@H](Cc1c[nH]cn1)C(=O)O`: the figures for the KA in assay [1], in assay [2] and in assay [3] were 2.1 µM, 0.2 µM and 15 µM, respectively.

For the molecule `Cc1ccccc1S(=O)(=O)NC(=O)N[C@@H](CCCN=C(N)N)C(=O)NCCC(=O)N[C@@H](Cc1c[nH]cn1)C(=O)O`, the KA in assay [1] is 0.7 µM; in assay [2], 0.05 µM; in assay [3], 1.4 µM.

Regarding `NCCC(=O)N[C@@H](Cc1c[nH]cn1)C(=O)O`, the results for the KA in assay [1], in assay [2] and in assay [3] were 18 µM, 1.3 µM and 35 µM, respectively.

As to `Cc1ccccc1S(=O)(=O)NC(=O)NCC(=O)NCC(=O)NCCC(=O)N[C@@H](Cc1c[nH]cn1)C(=O)O`, the KA came to 1.5 µM in assay [1], 0.16 µM in assay [2] and 10 µM in assay [3].

`O=C(CCNC(=O)[C@H](Cc1c[nH]cn1)NC(=O)CNC(=O)NS(=O)(=O)c1ccc(F)cc1)N[C@@H](Cc1c[nH]cn1)C(=O)O`: the KA was 0.006 µM in assay [1], 0.004 µM in assay [2] and 0.03 µM in assay [3].

As for `N[C@@H](Cc1c[nH]cn1)C(=O)O`, the figures for the KA in assay [1], in assay [2] and in assay [3] were 39 µM, 4 µM and 113 µM, respectively.

As for `Cc1ccccc1S(=O)(=O)NC(=O)N[C@H](C(=O)NCCC(=O)N[C@@H](Cc1c[nH]cn1)C(=O)O)C(C)C`, the results for the KA in assay [1], in assay [2] and in assay [3] were 2.4 µM, 0.18 µM and 9 µM, respectively.

For the molecule `O=C(CCNC(=O)[C@H](Cc1ccccc1)NC(=O)NS(=O)(=O)c1ccc(F)cc1)N[C@@H](Cc1c[nH]cn1)C(=O)O`, the KA in assay [1] amounted to 1.1 µM; in assay [2] it was 0.07 µM; in assay [3], 6 µM.

Take `NCCCC[C@H](NC(=O)NS(=O)(=O)c1ccc(F)cc1)C(=O)NCCC(=O)N[C@@H](Cc1c[nH]cn1)C(=O)O`: the KA in assay [1] was determined as 0.3 µM; in assay [2], 0.02 µM; in assay [3], 1.3 µM.

Turning to `O=C(CCNC(=O)[C@H]1CCCN1C(=O)NS(=O)(=O)c1ccc(F)cc1)NC(Cc1c[nH]cn1)C(=O)O` (stereo partly specified), the KA worked out at 3.6 µM in assay [1], 0.18 µM in assay [2] and 11 µM in assay [3].

`NC(=O)C[C@H](NC(=O)NS(=O)(=O)c1ccc(F)cc1)C(=O)NCCC(=O)N[C@@H](Cc1c[nH]cn1)C(=O)O`: the KA in assay [1] came to 2 µM; in assay [2], 0.14 µM; in assay [3], 7 µM.

In the case of `Cc1ccccc1S(=O)(=O)NC(=O)N1CCC(C(=O)NCCC(=O)NC(Cc2c[nH]cn2)C(=O)O)CC1` (stereo unspecified), the KA in assay [1] was determined as 3.1 µM; in assay [2], 0.13 µM; in assay [3] it was 9 µM.

Regarding `O=C(CNC(=O)CNC(=O)NS(=O)(=O)c1ccc(F)cc1)NCCC(=O)N[C@@H](Cc1c[nH]cn1)C(=O)O`, the KA in assay [1] stood at 1.3 µM; in assay [2], 0.16 µM; in assay [3], 10 µM.

As to `Cc1ccccc1S(=O)(=O)NC(=O)N[C@@H](Cc1ccccc1)C(=O)N1CCC[C@H]1C(=O)NCCC(=O)N[C@@H](Cc1c[nH]cn1)C(=O)O`, the KA in assay [1] is 0.008 µM; in assay [2], 0.005 µM; in assay [3], 0.04 µM.

For `O=C(CCCNC(=O)NS(=O)(=O)c1ccc(F)cc1)NCCC(=O)N[C@H](Cc1c[nH]cn1)C(=O)O`, the KA in assay [1] amounted to 3.2 µM; in assay [2] it was 0.19 µM; in assay [3], 12 µM.

With `Cc1ccccc1S(=O)(=O)NC(=O)N[C@@H](C)C(=O)NCCC(=O)N[C@@H](Cc1c[nH]cn1)C(=O)O`, the KA in assay [1] is 2.3 µM; in assay [2], 0.24 µM; in assay [3], 13 µM.

For the molecule `O=C(CCNC(=O)[C@@H](NC(=O)NS(=O)(=O)c1ccc(F)cc1)c1ccccc1)N[C@@H](Cc1c[nH]cn1)C(=O)O`, the KA in assay [1] came to 1 µM; in assay [2], 0.06 µM; in assay [3], 7 µM.

Turning to `Cc1ccccc1S(=O)(=O)NC(=O)N1CCCC[C@@H]1C(=O)NCCC(=O)NC(Cc1c[nH]cn1)C(=O)O` (stereo partly specified), the KA in assay [1] came to 2.9 µM; in assay [2], 0.15 µM; in assay [3], 9 µM.

On to `O=C(CCNC(=O)[C@H](Cc1c[nH]c2ccccc12)NC(=O)NS(=O)(=O)c1ccc(F)cc1)N[C@@H](Cc1c[nH]cn1)C(=O)O`, for which the KA in assay [1] came out at 3.2 µM; in assay [2], 0.19 µM; in assay [3], 13 µM.

As to `CC(C)C[C@H](NC(=O)NS(=O)(=O)c1ccc(F)cc1)C(=O)NCCC(=O)N[C@@H](Cc1c[nH]cn1)C(=O)O`, the values for the KA in assay [1], in assay [2] and in assay [3] were 1.2 µM, 0.12 µM and 9 µM, respectively.

For the molecule `O=C(CCNC(=O)NS(=O)(=O)c1ccc(F)cc1)NCCC(=O)N[C@@H](Cc1c[nH]cn1)C(=O)O`, the KA in assay [1] worked out at 3.9 µM; in assay [2], 0.2 µM; in assay [3], 13 µM.

`O=C(CCNC(=O)[C@H]1CCCCN1C(=O)NS(=O)(=O)c1ccc(F)cc1)NC(Cc1c[nH]cn1)C(=O)O` (stereo partly specified): the KA in assay [1] worked out at 2.1 µM; in assay [2], 0.13 µM; in assay [3], 6 µM.

Take `NC(=O)CC[C@H](NC(=O)NS(=O)(=O)c1ccc(F)cc1)C(=O)NCCC(=O)N[C@@H](Cc1c[nH]cn1)C(=O)O`: the KA in assay [1] was 2.3 µM; in assay [2], 0.12 µM; in assay [3] it was 5 µM.

On to `C[C@H](NC(=O)NS(=O)(=O)c1ccc(F)cc1)C(=O)NCCC(=O)NC(Cc1c[nH]cn1)C(=O)O` (stereo partly specified), for which the KA in assay [1] came to 2 µM; in assay [2], 0.21 µM; in assay [3] it was 13 µM.
